Among the data in ChEMBL document CHEMBL4513216, “Probing the Open Global Health Chemical Diversity Library for Multistage-Active Starting Points for Next-Generation Antimalarials” (ACS Infect Dis, 2020) are cytotoxicity values, retold here.

The series can be described thus: Toxicity liver stage against HepG2, at 10uM. The arrangement: test concentration 10 uM, cell line HepG2-A16-CD81EGFP. It counts as cell-based. The settings on record: human, HepG2-A16-CD81EGFP cells; read-out: INHIBITION
In a few lines: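 Uninfected HepG2-A16-CD81EGFP cells, 3 × 10^3 per well, 1536-well, plated on prespotted compound at 10 μM final, parasite-free screening media added to match infected plates; puromycin 10 μM positive, DMSO 0.5% negative; run in parallel with 48 h PbLuc assay at 37 °C, 5% CO2; viability by CellTiter-Glo luminescence, normalized to controls.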
In the case of `Cc1ccc(C(=O)N2CCC3(CC2)CCN(Cc2ccccn2)C3=O)o1`, the cytotoxicity at 10 µM amounted to 2.49%.

Take `CN1CC2(CCN(Cc3ccoc3)CC2)COc2ccccc2S1(=O)=O`: the cytotoxicity at 10 µM is -1.48%. In the case of `O=C([C@@H]1COC[C@H]2CN(C3CCCC3)C[C@H]21)N1CCCO1`, the cytotoxicity at 10 µM is -0.262%. In the case of `COc1ccc(CCNC(=O)C2CC2)c(Cl)c1`, the cytotoxicity at 10 µM is -2.43%. In the case of `Cc1ccn(C)c(=O)c1NC(=O)N(C)Cc1cccc(OC(C)C)c1`, the cytotoxicity at 10 µM turned out to be 2.29%.

Turning to `CCOCCCNc1nc(CS(=O)(=O)c2ccccc2)cs1`, the cytotoxicity at 10 µM amounted to 9.75%.

With `CNc1ncccc1CN1CCC1c1cc(N)nc(C)n1` (stereo unspecified), the cytotoxicity at 10 µM came out at 15.9%. The same measure for `Cc1nn(C)c2c(N3CCN(C(=O)C4CC4)CC3)ncnc12`: 9.02%. On to `Cc1n[nH]c(C)c1CCC(=O)N1CCC(O)(CN2CCN(C)CC2)C1` (stereo unspecified), for which the cytotoxicity at 10 µM was -6.13%. The same measure for `CCOC(=O)CC(c1cccc(OC)c1OC)c1c(C)[nH][nH]c1=O` (stereo unspecified): 0.0535%. `CCOCCNC(=O)[C@@H]1CCCN1c1nccc(Nc2ccccc2)n1`: the cytotoxicity at 10 µM came to 2.66%.

In the case of `CC1=Nc2c(c(=O)[nH]n2C2CCCC2)C(c2cccnc2)S1` (stereo unspecified), the cytotoxicity at 10 µM is -0.955%.

On to `C=C(C)CN1CCCC(CNS(C)(=O)=O)C1` (stereo unspecified), for which the cytotoxicity at 10 µM was found to be 5.63%.

As for `CCCN(CCO)C(=O)C1CCC(=O)N(CCc2ccc(Cl)cc2)C1` (stereo unspecified), the cytotoxicity at 10 µM is -12.5%. With `COCc1ncn2c1CN(C(=O)c1cccc3cccnc13)CC2`, the cytotoxicity at 10 µM is -19.7%.

For `Cn1ccnc1CNC(=O)Nc1ccc(OC2CCC2)c(F)c1`, the cytotoxicity at 10 µM was -4.92%.

Turning to `CC(C)Oc1cccc(C(O)CNC(=O)Nc2cccs2)c1` (stereo unspecified), the cytotoxicity at 10 µM stood at 2.19%.

With `CCOc1cccc(C2CC(=O)NCc3nc(N4CCCC4)sc32)c1` (stereo unspecified), the cytotoxicity at 10 µM was -2.53%. On to `CCc1ncc2c(n1)CN(c1cc(NC3CC3)nc(N)n1)C2`, for which the cytotoxicity at 10 µM amounted to 5.75%. The result for `Cc1nc(CN2CCC3(CC2)CC(=O)N(C)c2ccccc23)cs1` reads 0.0115%; that for `Cc1ncoc1C(=O)N1CCc2[nH]nc(-c3ccc4c(c3)OCO4)c2C1`, -143%; that for `Cc1cnn(C2CCCN(C(=O)c3ccc(N4CCCC4)nn3)C2)c1` (stereo unspecified), -2.38%. For `CN(C)CCn1nc(C2CCN(S(=O)(=O)N(C)C)C2)c2cccnc21` (stereo unspecified), the cytotoxicity at 10 µM was -2.15%. Take `OCCN1CCOC2(CCCN(c3ncc(F)cn3)C2)C1` (stereo unspecified): the cytotoxicity at 10 µM was found to be 5.98%.

As to `CN(C)S(=O)(=O)N(Cc1cscn1)c1ccccc1`, the cytotoxicity at 10 µM is -3.91%. The result for `Cc1cc(-c2cnc(N3CCCC(C)C3)nc2-c2cccnc2C)on1` (stereo unspecified) reads 7.85%. With `O=C(NC1CCCC1)c1nc(COc2ccc3c(c2)OCO3)no1`, the cytotoxicity at 10 µM stood at 2.87%. The result for `COCc1cc(CNC(=O)c2c(C)cc(C)[nH]c2=O)n[nH]1` reads -4.69%; that for `Cc1c(C(C)Nc2ncnc3sccc23)cnn1C` (stereo unspecified), 40.1%; that for `c1ccc(CCc2n[nH]c(C3CCOC3)n2)cc1` (stereo unspecified), 2.78%. `CCN(CCS(=O)(=O)CC)CC1CCCO1` (stereo unspecified): the cytotoxicity at 10 µM is -0.157%. For `CC(C)Nc1nc2c(c(NC3CC3)n1)CN(C(=O)c1ccnnc1)CC2`, the cytotoxicity at 10 µM is -0.449%.

For `CCNC(=O)NC(=O)CNC(C)(C)c1ccc2c(c1)OCCO2`, the cytotoxicity at 10 µM was -19.7%. For `CCCn1nc2c(cc1=O)CN(CCN1CCCC1=O)CC2`, the cytotoxicity at 10 µM is -11.6%. `c1cc2nccc(CC3CCCN(Cc4ncc[nH]4)CC3)c2cn1` (stereo unspecified): the cytotoxicity at 10 µM was -2.06%. For `COc1cccc(COC(C)C(=O)NC2CCN(CC(N)=O)CC2)c1` (stereo unspecified), the cytotoxicity at 10 µM is 0.234%. Consider `COc1c(CNCc2cccnc2N2CCCCC2)c(C)nn1C`, for which the cytotoxicity at 10 µM is -151%. The same measure for `Cc1ccc(CN(C)C(=O)CN2CCCC2Cn2cccn2)o1` (stereo unspecified): -10.4%.

`CCC1(CC)C(=O)NC(=O)N=C1Nc1ccc(C)cc1`: the cytotoxicity at 10 µM was -6.34%. As for `CN(Cc1ccco1)[C@@H]1CN(Cc2ccc(F)cc2)[C@@H]2CCCO[C@H]12`, the cytotoxicity at 10 µM is -70.6%.

Turning to `Cc1ncc(CN(C)CC(O)c2ccc(OC(F)(F)F)cc2)s1` (stereo unspecified), the cytotoxicity at 10 µM was 9.99%. For `Cc1ccc(F)c(OC2(C(=O)O)CCN(C(=O)C3CCCC3)CC2)c1`, the cytotoxicity at 10 µM amounted to 3.33%. For the molecule `COc1c[nH]c(C(=O)Nc2nc(C)cs2)cc1=O`, the cytotoxicity at 10 µM was -44.4%. Regarding `CC1NC(=O)COC12CCN(C(=O)Cc1ccsc1)CC2` (stereo unspecified), the cytotoxicity at 10 µM was -5.73%. Turning to `CC(C)n1cnnc1CNC(=O)CCCOc1ccccc1F`, the cytotoxicity at 10 µM was -4.56%. As for `Cc1ccc(-n2nnc(C(=O)NCCS(N)(=O)=O)c2C2CC2)cc1`, the cytotoxicity at 10 µM was -5.21%. In the case of `O=C1CCC(=O)N1Cc1ccc(C(=O)N2CCCC2c2cccs2)cc1` (stereo unspecified), the cytotoxicity at 10 µM came to 2.8%. In the case of `COc1cccc(SCC(=O)N2CCCC(N3CCCC3=O)C2)c1` (stereo unspecified), the cytotoxicity at 10 µM was found to be 6.16%. Turning to `c1cc(-c2cn[nH]c2)ccc1CN1CCNCC1`, the cytotoxicity at 10 µM is 0.866%. As to `c1ccc(-c2cccc(N3CCC(NCCc4cscn4)CC3)c2)cc1`, the cytotoxicity at 10 µM was determined as 3.58%. Turning to `CNc1cc(C2CCCN2C(=O)c2ccc(=O)[nH]n2)ccn1` (stereo unspecified), the cytotoxicity at 10 µM is -5.04%.

Regarding `COCC(=O)N1CCCC1(C)c1nc(C)cc(O)n1` (stereo unspecified), the cytotoxicity at 10 µM was -28.5%. For `O=C(CC1=CSC2=NCCN12)N1CCCC(CCc2cccc(F)c2)C1` (stereo unspecified), the cytotoxicity at 10 µM turned out to be 5.21%. Take `Cc1nc(CN2C(=O)C[C@@H]3[C@@H]2CCN3S(=O)(=O)C2CC2)cs1`: the cytotoxicity at 10 µM was -124%. For `Cc1cccnc1CNc1ccc(C(=O)N2CCc3ccccc32)cn1`, the cytotoxicity at 10 µM was -0.608%. The same measure for `NC(=O)CN1CCC(c2noc3cc(F)ccc23)CC1`: 5.47%; for `Cc1ccc(NCc2cn3c(n2)CN(Cc2ccc(C)o2)CC3)nn1`: 8.19%. Turning to `CN1CCC(N(C)CCC(=O)N2CCC(CCc3ccccc3)CC2)C1` (stereo unspecified), the cytotoxicity at 10 µM is -5.87%. Take `O=C(Cc1cccs1)N1C[C@H]2CN(CC3CCCO3)CC[C@H]2C1` (stereo partly specified): the cytotoxicity at 10 µM turned out to be 4.96%. For `Cc1c(CCC(=O)Nc2ccc(Br)cn2)cnn1C`, the cytotoxicity at 10 µM is -6.14%. As for `CC(C)N(C(=O)Cn1nc2n(c1=O)CCCCC2)C1CCC1`, the cytotoxicity at 10 µM was -7.62%.

For the molecule `CNC(=O)C1CN(c2ccnc(C)n2)CCN1Cc1ccccc1` (stereo unspecified), the cytotoxicity at 10 µM came to 8.48%. As to `CC1CN(CC(=O)Nc2nccs2)CCN1Cc1nccn1C` (stereo unspecified), the cytotoxicity at 10 µM was -15.4%. The result for `COc1c(CNCc2ccc(Cn3cccn3)cc2)c(C)nn1C` reads 35.5%.

For `COCCN1CCCC2(CCN(c3nc(C)nc4ccsc34)C2)C1=O` (stereo unspecified), the cytotoxicity at 10 µM turned out to be 10.7%. As for `CCN(Cc1cccnc1)C1CCN(c2ccccc2)C1=O` (stereo unspecified), the cytotoxicity at 10 µM was -0.483%. The result for `CNC(=O)[C@@H](C1CCCCC1)N1CCC[C@H]1C(=O)NCCN1CCCC1` reads -4.31%; that for `CC(NC(=O)NCCC(=O)OC(C)(C)C)c1nncn1C` (stereo unspecified), 2.49%; that for `C[S+]([O-])c1ccc(NC(=O)Cc2cccnc2)cc1F` (stereo unspecified), -4.26%. Regarding `Cc1cc(NC(=O)c2ccc(CN3CC[C@H](O)C3)cc2)ccc1F`, the cytotoxicity at 10 µM is 4.5%. The same measure for `Cn1cnc(S(=O)(=O)N2CCN(CC3CC3)c3ncccc3C2)c1`: -160%; for `Cc1nnc(CN2CCC(Oc3ccc(C)c(C)c3)CC2)o1`: 7.27%. `COc1cccc(N2CCN(CC(O)c3ccc(C)cc3)CC2)c1` (stereo unspecified): the cytotoxicity at 10 µM is -11.6%. Consider `O=C(c1ccn(-c2cccc(Cl)c2)n1)N1CCN(CCO)CC1`, for which the cytotoxicity at 10 µM is -17.1%.

`COc1ccc(C[C@H]2CN(C(=O)c3cnoc3)CC[C@@H]2OC)cc1`: the cytotoxicity at 10 µM came to 4.09%. For `O=C1CO[C@@H]2CN(C3CCOCC3)C[C@H]2N1Cc1ccncc1`, the cytotoxicity at 10 µM is -151%. In the case of `Cc1nc(C)n(CC2CCCN2Cc2cn3c(C)cccc3n2)n1` (stereo unspecified), the cytotoxicity at 10 µM is 2.02%. Consider `CCn1ccnc1CN(C)c1cc(OC)ncn1`, for which the cytotoxicity at 10 µM was -37.5%.

Regarding `O=C1NC2(CCN(Cc3ccsc3)CC2)CC1c1ccncc1` (stereo unspecified), the cytotoxicity at 10 µM is 4.93%. For `CC(C)Oc1cc(N2CCC(C(N)=O)CC2)nc(N)n1`, the cytotoxicity at 10 µM was 2.96%. Regarding `Cc1nc(C)n(CC2CCCN(Cc3cn4c(C)cccc4n3)C2)n1` (stereo unspecified), the cytotoxicity at 10 µM is -6.01%.

Consider `O=S(=O)(c1cccs1)N1CCCn2nnc(CN3CCCCC3)c2C1`, for which the cytotoxicity at 10 µM is -17.5%. For the molecule `CCC(=O)N1CCN(C(=O)Nc2cccc(F)c2)[C@H]2CS(=O)(=O)C[C@H]21`, the cytotoxicity at 10 µM is -46.8%.

Turning to `CCOc1ccc(N(C)Cc2nc(C)c(C)o2)cc1`, the cytotoxicity at 10 µM is 19.9%. In the case of `CN1CCCN(C(=O)c2csc(-c3ccc(C(F)(F)F)cc3)n2)CC1`, the cytotoxicity at 10 µM was -5.81%. Turning to `CCC(C(=O)Nc1ccc2c(C)n[nH]c2c1)N1CCCC1=O` (stereo unspecified), the cytotoxicity at 10 µM is -48.9%. Take `Cc1cc(F)ccc1OC1(C(=O)O)CCN(Cc2cccnc2N)CC1`: the cytotoxicity at 10 µM was -1.83%. As to `CCN1CCN(c2ccc(C(=O)NCc3cc(C)no3)cc2F)CC1`, the cytotoxicity at 10 µM was determined as 11.2%. Consider `Cc1cc(F)c2c(c1)CCCN2S(=O)(=O)c1ncn(C)c1Cl`, for which the cytotoxicity at 10 µM amounted to 1.99%. The result for `O=C(NCc1ccccc1CN1CCCC1)Nc1nncs1` reads 6.13%; that for `CC1CN(C)CCN1C(=O)c1cccn1Cc1cccnc1` (stereo unspecified), -13.5%; that for `CCCc1nn(C2CCCN(C(C)C)C2=O)c(=O)o1` (stereo unspecified), -6.11%. Consider `COc1ccc(C(=O)N(C)Cc2cccc(C#N)c2)c(OC)c1OC`, for which the cytotoxicity at 10 µM was -17.1%. Take `COc1cccc(CN2CCN(c3noc(C(C)C)n3)CC2)c1F`: the cytotoxicity at 10 µM came out at 2.97%. Regarding `Cc1noc(C)c1CN1C(=O)[C@@H]2CC[C@H]1CN(Cc1ccc(Cl)cc1)C2`, the cytotoxicity at 10 µM is 6.22%. On to `CCc1ccc(NC(=O)N2C[C@@H]3C[C@H](C(=O)NC4CCC4)[C@H](C2)O3)cc1`, for which the cytotoxicity at 10 µM was -2.25%.
